The values below come from ChEMBL document CHEMBL4613265, “Novel Human Neutral Sphingomyelinase 2 Inhibitors as Potential Therapeutics for Alzheimer's Disease” (J Med Chem, 2020).

Data set [1] in a line: Stability in mouse liver microsomes assessed as parent compound remaining at 1 uM measured after 60 mins in absence of NADPH by LC-MS/MS analysis. It is filed as ADME, Microsome. To be noted: for remaining at 1 h, 1 µM: liver microsomes, read-out: Stability. The procedure, abridged:
(§1)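 Cofactor-free control for cofactor-independent degradation. Mouse or human liver microsomes at 0.2 mg/mL, 1 μM compound (final), 100 mM potassium phosphate at pH 7.4, no NADPH regenerating system. Adding microsomes started the reaction; run in triplicate. Sampled at 60 min and quenched with three volumes of ice-cold acetonitrile spiked with internal standard.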

Data set [2] is described as follows: Stability in human liver microsomes assessed as parent compound remaining at 1 uM measured after 60 mins in absence of NADPH by LC-MS/MS analysis. The format is ADME, Microsome. As to conditions: for remaining at 1 h, 1 µM: liver microsomes, read-out: Stability. The procedure, abridged: as §1
On the technique in general: Liver microsomes are a subcellular fraction often used to study metabolism.

Data set [3] in a line: Stability in mouse liver microsomes assessed as CYP450-mediated metabolism by measuring parent compound remaining at 1 uM measured after 60 mins in presence of NADPH generating system by LC-MS/MS analysis. As to conditions: 1 h. The format is ADME. The procedure, abridged:
(§2)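 Liver microsomes from mouse or human, 0.2 mg/mL, with 1 μM compound (final) in 100 mM potassium phosphate at pH 7.4. Adding microsomes started the reaction; triplicates. After 60 min, quenched with 3 volumes of ice-cold acetonitrile containing internal standard.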

In the next data set the test system is Cytochrome P450. Kind of data set: Stability in human liver microsomes assessed as CYP450-mediated metabolism by measuring parent compound remaining at 1 uM measured after 60 mins in presence of NADPH generating system by LC-MS/MS analysis. It is filed as ADME. To be noted: 1 h. Summed up: as §2

Structures are written as SMILES. Where only a bound is given, the exact number is not on record here.

Consider `CC(=O)N[C@@H]1CCN(c2cc(C)nn3c(-c4cccc(N5CCOCC5)c4)c(C)nc23)C1`, for which the remaining at 1 h, 1 µM in data set [1] and in data set [2] was over 95% each time.
For `COc1ccc(-c2c(C)nc3c(N4CC[C@@H](NC(=O)Nc5ccccc5)C4)cc(C)nn23)cc1OC`, the Parent compound remaining in data set [3] is 87%. Moreover, the Stability in the data set with Cytochrome P450 is reported as 90%. The remaining at 1 h, 1 µM in data set [1] and in data set [2] was over 95% each time.
Turning to `CSc1ccc(-c2c(C)nc3c(N4CC[C@@H](NC(C)=O)C4)cc(C)nn23)cc1`, the Parent compound remaining in data set [3] was determined as 32%. For the same compound, in the data set with Cytochrome P450, the Stability was 84%. Further, the remaining at 1 h, 1 µM in data set [1] and in data set [2] was over 95% throughout.
For the compound `COc1ccc(-c2c(C)nc3c(N4CC[C@@H](O)C4)cc(C)nn23)cc1OC`, the remaining at 1 h, 1 µM in data set [1] and in data set [2] was over 95% throughout.
For the compound `COc1ccc(-c2c(C)nc3c(N4CC[C@@H](N=[N+]=[N-])C4)cc(C)nn23)cc1OC`, the remaining at 1 h, 1 µM in data set [1] and in data set [2] was over 95% each time.
As to `CC(=O)N[C@@H]1CCN(c2cc(C)nn3c(-c4ccc(OC(F)(F)F)cc4)c(C)nc23)C1`, the Parent compound remaining in data set [3] worked out at 72%. Also, the Stability in the data set on Cytochrome P450 came to 114%. Moreover, the remaining at 1 h, 1 µM in data set [1] and in data set [2] was over 95% each time.
As to `CCN(CCNC(C)=O)c1cc(C)nn2c(-c3ccc(OC)c(OC)c3)c(C)nc12`, the remaining at 1 h, 1 µM in data set [1] and in data set [2] was over 95% each time.
For the compound `COc1ccc(-c2c(C)nc3c(N4CCOCC4)cc(C)nn23)cc1OC`, the remaining at 1 h, 1 µM in data set [1] and in data set [2] was over 95% each time.
Consider `COc1ccc(-c2c(C)nc3c(N4CC[C@@H](NS(=O)(=O)C5CC5)C4)cc(C)nn23)cc1OC`, for which the Parent compound remaining in data set [3] is recorded as 95%. The Stability with Cytochrome P450 was 111%. Moreover, the remaining at 1 h, 1 µM in data set [1] and in data set [2] was over 95% each time.
For `COc1ccc(-c2c(C)nc3c(N4CC[C@H](O)C4)cc(C)nn23)cc1OC`, the remaining at 1 h, 1 µM in data set [1] and in data set [2] was over 95% each time.
With `COc1ccc(-c2c(C)nc3c(N4CC[C@@H](NC(=O)Oc5ccc6ccccc6c5)C4)cc(C)nn23)cc1OC`, the remaining at 1 h, 1 µM in data set [1] and in data set [2] was over 95% in each case.
On to `COc1ccc(-c2c(C)nc3c(N4CC[C@@H](NS(N)(=O)=O)C4)cc(C)nn23)cc1OC`, for which the remaining at 1 h, 1 µM in data set [1] and in data set [2] was over 95% each time.
With `COc1ccc(-c2c(C)nc3c(N4CC[C@@H](NS(=O)(=O)c5ccc(C(C)=O)cc5)C4)cc(C)nn23)cc1OC`, the Parent compound remaining in data set [3] is 5%. In addition, the Stability in the data set on Cytochrome P450 is given as 12%. In addition, the remaining at 1 h, 1 µM in data set [1] and in data set [2] was over 95% in each case.
For `COc1ccc(-c2c(C)nc3c(N4CC[C@@H](NC(=O)OCc5ccccc5)C4)cc(C)nn23)cc1OC`, the remaining at 1 h, 1 µM in data set [1] and in data set [2] was over 95% each time.
For `CC(=O)N[C@@H]1CCN(c2cc(C)nn3c(-c4ccc(C#N)cc4)c(C)nc23)C1`, the remaining at 1 h, 1 µM in data set [1] and in data set [2] was over 95% in each case.
Turning to `COc1ccc(-c2c(C)nc3c(N4CC[C@@H](NC(C)=O)C4)cc(Cl)nn23)cc1OC`, the remaining at 1 h, 1 µM in data set [1] and in data set [2] was over 95% each time.
For the compound `COc1ccc(-c2c(C)nc3c(N4CC[C@@H](n5cc(-c6ccccc6)nn5)C4)cc(C)nn23)cc1OC`, the Stability result in data set [1] (microsomes, 1 h, 1 µM) is listed as “Unstable”; in data set [2] (microsomes, 1 h, 1 µM), “Unstable”.
For `CC(=O)N[C@@H]1CCN(c2cc(C)nn3cc(C)nc23)C1`, the remaining at 1 h, 1 µM in data set [1] and in data set [2] was over 95% in each case.
As to `COc1ccc(-c2c(C)nc3c(N4CC[C@@H](NC(=O)COc5ccccc5)C4)cc(C)nn23)cc1OC`, the remaining at 1 h, 1 µM in data set [1] and in data set [2] was over 95% throughout.
As to `COc1ccc(-c2c(C)nc3c(N4CC[C@@H](N)C4)cc(C)nn23)cc1OC`, the remaining at 1 h, 1 µM in data set [1] and in data set [2] was over 95% each time.
In the case of `COc1ccc(-c2c(C)nc3c(N4CC[C@@H](NC(C)=O)C4)ccnn23)cc1OC`, the remaining at 1 h, 1 µM in data set [1] and in data set [2] was over 95% throughout.
On to `CC(=O)N[C@@H]1CCN(c2cc(C)nn3c(-c4ccc(C(F)(F)F)cc4)c(C)nc23)C1`, for which the remaining at 1 h, 1 µM in data set [1] and in data set [2] was over 95% each time.
On to `COc1ccc(-c2c(C)nc3c(N4CC[C@@H](N5CCOCC5)C4)cc(C)nn23)cc1OC`, for which the remaining at 1 h, 1 µM in data set [1] and in data set [2] was over 95% throughout.
Consider `COc1ccc(-c2c(C)nc3c(N4CC[C@@H](OC(C)=O)C4)cc(C)nn23)cc1OC`, for which the remaining at 1 h, 1 µM in data set [1] and in data set [2] was over 95% in each case.
Take `COc1ccc(-c2c(C)nc3c(N4CCC(F)(F)C4)cc(C)nn23)cc1OC`: the remaining at 1 h, 1 µM in data set [1] and in data set [2] was over 95% each time.
Regarding `COc1ccc(-c2c(C)nc3c(N4CC[C@@H](NS(=O)(=O)c5ccc(NC(C)=O)cc5)C4)cc(C)nn23)cc1OC`, the remaining at 1 h, 1 µM in data set [1] and in data set [2] was over 95% each time.
For the compound `COc1ccc(-c2c(C)nc3c(N4CCN(C(C)=O)CC4)cc(C)nn23)cc1OC`, the remaining at 1 h, 1 µM in data set [1] and in data set [2] was over 95% throughout.
In the case of `COc1ccc(-c2c(C)nc3c(N4CC=CC4)cc(C)nn23)cc1OC`, the remaining at 1 h, 1 µM in data set [1] and in data set [2] was over 95% each time.
`COc1ccc(-c2c(C)nc3c(N4CC[C@@H](NC(C)=O)C4)cc(C)nn23)cn1`: the remaining at 1 h, 1 µM in data set [1] and in data set [2] was over 95% in each case.
As for `COc1ccc(-c2c(C)nc3c(N4CC[C@@H](NC(=O)Oc5cccc(C)c5)C4)cc(C)nn23)cc1OC`, the remaining at 1 h, 1 µM in data set [1] and in data set [2] was over 95% in each case.
With `COc1cc(-c2c(C)nc3c(N4CC[C@@H](NC(C)=O)C4)cc(C)nn23)cc(OC)c1OC`, the remaining at 1 h, 1 µM in data set [1] and in data set [2] was over 95% in each case.
Consider `COc1ccc(-c2c(C)nc3c(N4CC[C@@H](F)C4)cc(C)nn23)cc1OC`, for which the remaining at 1 h, 1 µM in data set [1] and in data set [2] was over 95% each time.
Regarding `CC(=O)N[C@@H]1CCN(c2cc(C)nn3c(-c4ccco4)c(C)nc23)C1`, the remaining at 1 h, 1 µM in data set [1] and in data set [2] was over 95% in each case.
For `COc1cc(-c2c(C)nc3c(N4CC[C@@H](NC(C)=O)C4)cc(C)nn23)ccc1F`, the remaining at 1 h, 1 µM in data set [1] and in data set [2] was over 95% in each case.
Turning to `COc1ccc(-c2c(C)nc3c(N4CCN(C(=O)OC(C)(C)C)CC4)cc(C)nn23)cc1OC`, the remaining at 1 h, 1 µM in data set [1] and in data set [2] was over 95% each time.
Consider `COc1ccc(-c2c(C)nc3c(N4CC[C@@H](NC(=O)c5ccccc5)C4)cc(C)nn23)cc1OC`, for which the remaining at 1 h, 1 µM in data set [1] and in data set [2] was over 95% in each case.
In the case of `COc1ccc(-c2c(C)nc3c(N4CC[C@@H](NS(C)(=O)=O)C4)cc(C)nn23)cc1OC`, the remaining at 1 h, 1 µM in data set [1] and in data set [2] was over 95% throughout.
Consider `CC(=O)N[C@@H]1CCN(c2cc(C)nn3c(-c4cccc(S(=O)(=O)N(C)C)c4)c(C)nc23)C1`, for which the remaining at 1 h, 1 µM in data set [1] and in data set [2] was over 95% throughout.
In the case of `COc1ccc(-c2c(C)nc3c(N4CC[C@@H](NS(=O)(=O)c5ccc(C#N)cc5)C4)cc(C)nn23)cc1OC`, the remaining at 1 h, 1 µM in data set [1] and in data set [2] was over 95% throughout.
With `CC(=O)N[C@@H]1CCN(c2cc(C)nn3c(-c4ccc5cc[nH]c5c4)c(C)nc23)C1`, the remaining at 1 h, 1 µM in data set [1] and in data set [2] was over 95% throughout.
For `COc1ccc(-c2c(C)nc3c(N4CC[C@@H](NC(C)=O)C4)cc(C)nn23)cc1F`, the remaining at 1 h, 1 µM in data set [1] and in data set [2] was over 95% throughout.
For the compound `CC(=O)N[C@@H]1CCN(c2cc(C)nn3c(-c4nccs4)c(C)nc23)C1`, the remaining at 1 h, 1 µM in data set [1] and in data set [2] was over 95% throughout.
As to `COc1ccc(-c2c(C)nc3c(N4CCN(C(=O)OC(C)(C)C)C4)cc(C)nn23)cc1OC`, the remaining at 1 h, 1 µM in data set [1] and in data set [2] was over 95% throughout.
Turning to `COc1ccc(-c2c(C)nc3c(N4CC[C@@H](NC(=O)Cc5ccccc5)C4)cc(C)nn23)cc1OC`, the remaining at 1 h, 1 µM in data set [1] and in data set [2] was over 95% throughout.
As to `COc1ccc(-c2c(C)nc3c(N4CC[C@@H](NC(=O)OC5CCCCC5)C4)cc(C)nn23)cc1OC`, the remaining at 1 h, 1 µM in data set [1] and in data set [2] was over 95% in each case.
For `COc1ccc(-c2c(C)nc3c(N4CC[C@@H](NC(=O)NC(C)C)C4)cc(C)nn23)cc1OC`, the remaining at 1 h, 1 µM in data set [1] and in data set [2] was over 95% in each case.
For `COc1ccc(-c2c(C)nc3c(N4CCN(C(=O)C5CCCCC5)CC4)cc(C)nn23)cc1OC`, the remaining at 1 h, 1 µM in data set [1] and in data set [2] was over 95% each time.
`CC(=O)N[C@@H]1CCN(c2cc(C)nn3c(-c4ccccc4)c(C)nc23)C1`: the remaining at 1 h, 1 µM in data set [1] and in data set [2] was over 95% each time.
With `COc1ccc(-c2c(C)nc3c(N4CC[C@@H](NC(=O)[C@@H](OC)c5ccccc5)C4)cc(C)nn23)cc1OC`, the remaining at 1 h, 1 µM in data set [1] and in data set [2] was over 95% throughout.
On to `COc1ccc(-c2c(C)nc3c(N4CC[C@@H](NS(=O)(=O)C(C)C)C4)cc(C)nn23)cc1OC`, for which the remaining at 1 h, 1 µM in data set [1] and in data set [2] was over 95% in each case.
